In one experiment the test system is HeLa. Put plainly: Competitive inhibition of [3H]LTC4 uptake by MRP1 expressing HeLa-T5 cell membranes. The format is functional, Homo sapiens.
The nature of experiment [1]: Selectivity ratio of average EC50 values was calculated in HL60/ADR cell line and HL60/Vinc cell line. The format is functional, HL-60. The essentials: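 Resistance reversal in MRP1-overexpressing HL60/Adr and P-gp-overexpressing HL60/Vinc cells. Modulator EC50 is the concentration-dependent enhancement of the antiproliferative response to an IC20 concentration of doxorubicin. Cell number is read by alamarBlue reduction. Ratio is the average EC50 in HL60/Vinc divided by the average EC50 in HL60/Adr.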

The target in experiment [2] is MRP1 (ABCC1, Homo sapiens). The experiment is described as follows: In vitro for its inhibitory activity against MRP1-transfected HeLa-T5 cell line in the presence of doxorubicin.

Where only a bound is given, the exact number is not on record here.

For `COc1cc(N(C)C(=O)Cc2cccc(-n3c(=O)c4c(C)onc4c4c(Cl)cccc43)c2)cc(OC)c1OC`, in the experiment on HeLa, the EC50 was 4.2 µM. Also, in experiment [1], the Ratio is on record as 4.

In the experiment on HeLa, `COc1cc(NC(=O)Cc2cccc(-n3c(=O)c4c(C)onc4c4c(Cl)cccc43)c2)cc(OC)c1OC` came in with an EC50 of 1.8 µM.

For `COc1cc(NC(=O)Cc2cccc(-n3c(=O)c4c(C)onc4c4c(Cl)cccc43)c2)cc(OC)c1O`, the EC50 is 1.7 µM with HeLa and 1.3 µM in experiment [2]. In addition, the Ratio in experiment [1] is on record as 14.

For the molecule `Cc1ccc(NC(=O)Cc2cccc(-n3c(=O)c4c(C)onc4c4c(Cl)cccc43)c2)cc1`, the EC50 in experiment [2] amounted to 3.7 µM.

Consider `Cc1onc2c1c(=O)n(-c1cccc(CC(=O)Nc3ccccc3)c1)c1cccc(Cl)c21`, for which, in experiment [2], the EC50 was 2.3 µM.

Consider `Cc1onc2c1c(=O)n(-c1cccc(CC(=O)Nc3ccc(C#N)cc3)c1)c1cccc(Cl)c21`, for which the EC50 in experiment [2] is 4.9 µM.

In the case of `Cc1onc2c1c(=O)n(-c1cccc(CC(=O)Nc3ccc(C(F)(F)F)cc3)c1)c1cccc(Cl)c21`, the EC50 in experiment [2] was more than 10 µM.

`COc1cc(OCCc2cccc(-n3c(=O)c4c(C)onc4c4c(Cl)cccc43)c2)cc(OC)c1OC` returned a 50% effective concentration (EC50) with HeLa of 4.4 µM. The Ratio in experiment [1] is given as 14.

In the case of `COc1cc(C(=O)NCc2cccc(-n3c(=O)c4c(C)onc4c4c(Cl)cccc43)c2)cc(OC)c1OC`, in experiment [2], the EC50 is 1.13 µM.

What is called EC50 is the concentration that produces a half-maximal response.

The values are drawn from ChEMBL document CHEMBL1135242, “Tricyclic isoxazoles are novel inhibitors of the multidrug resistance protein (MRP1)” (Bioorg Med Chem Lett, 2002).
